Where two headings read alike, the source gives them in different places.
B1: OVA: chicken egg OVA control protein (protein, UniProt P01012 2-386, looked up)
Ovalbumin: GSIGAASMEFCFDVFKELKVHHANENIFYCPIAIMSALAMVYLGAKDSTRTQINKVVRFDKLPGFGDSIEAQCGTSVNVHSSLRDILNQITKPNDVYSFSLASRLYAEERYPILPEYLQCVKELYRGGLEPINFQTAADQARELINSWVESQTNGIIRNVLQPSSVDSQTAMVLVNAIVFKGLWEKAFKDEDTQAMPFRVTEQESKPVQMMYQIGLFRVASMASEKMKILELPFASGTMSMLVLLPDEVSGLEQLESIINFEKLTEWTSSNVMEERKIKVYLPRMKMEEKYNLTSVLMAMGITDVFSSSANLSGISSAESLKISQAVHAAHAEINEAGREVVGSAEAGVDAASVSEEFRADHPFLFCIKHIATNAVLFFGRCVSP

What was measured:
L. major LV39 [1] = system: L. major LV39; set-up: species or system Leishmania major; conditions: in vivo
[2] = system: ABLE T cells (LACK-specific TCR-transgenic); assay: Stimulation of ABLE T cells in vitro by peptides; format: cell-based, mouse
Procedure, shortened: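 Single-cell suspensions (red cells lysed) from spleen and lymph node of BALB/c ABLE TCR-Cα0 mice supplied both T cells and APC. They were plated at 10^6 cells/well in duplicate in RPMI 1640 with 10% heat-inactivated FCS, glutamine, pyruvate and β2-ME, with test peptides over a concentration range. At 48 h, supernatants went to sandwich ELISA against recombinant standards. Wells were then pulsed with 1 μCi [3H]thymidine and harvested 18 h later.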

[3] = system: ABLE T cells (LACK-specific TCR-transgenic); assay: T cell antagonism assay; format: cell-based, mouse; conditions: for Inhibitory (antagonist) activity, overall: 0.1–100 μM, proliferation, IL-4 and IFN-γ
Procedure, shortened: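 T cells: CD4+ cells enriched from BALB/c ABLE TCR-Cα0 spleen and lymph node by antibody/complement depletion (80% Vβ4+). APC: BALB/c TCR-Cα0 spleen cells, prepulsed 2 h at 37°C with 0.2 μM wild-type LACK peptide, washed, irradiated, then 2 h at 37°C with test peptide up to 100 μM (OVA323–336 control). 1.6 × 10^5 T cells/well were added. Cytokines were read by ELISA at 48 h; [3H]thymidine uptake over 48–66 h. Values are % inhibition versus prepulsed APC without added peptide.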

L. major LV39 [4] = system: L. major LV39; set-up: species or system Leishmania major; conditions: in vivo; remark: listed apart in the source
[5] = system: popliteal lymph node CD4+ T cells; conditions: mouse, in vivo
[6] = system: Vβ4+ T cells of ABLE TCR-Cα^0 mice; conditions: mouse, in vivo
[7] = APC prepulsed with LACK peptide, 48 h ELISA

| Molecule | Protection (L. major LV39 [1]) | IL-4 production by ABLE T cells ([2]; 48 h supernatants, ELISA, detection limit 50 pg/ml) | IFN-γ production by ABLE T cells ([2]; 48 h supernatants, ELISA, detection limit 1 ng/ml) | Concentration without proliferation of ABLE T cells (highest tested) ([2]; no proliferation even at concentrations up to 4 μM, [3H]thymidine) | Inhibitory (antagonist) activity, overall [3] | Inhibition of IFN-γ production [3, 7] | Inhibition of IL-4 production [3, 7] | Protection (L. major LV39 [4]) | Proliferation induced by LACK epitopes [5] | Total number of transgenic T cells in draining lymph nodes [6] |
| --- | --- | --- | --- | --- | --- | --- | --- | --- | --- | --- |
| ICFSPSLENPIVVSGSWD [LACK-N164] | Subgroups of resistant and susceptible mice occurred | neither cytokine was detected | neither cytokine was detected | > 4 µM | preferentially inhibited IL-4 production by ABLE T cells | inhibited consistently less | inhibited comparably to the LACK-K164 peptide |  |  |  |
| ISQAVHAAHAEINE [OVA323–336, reference compound] |  |  |  |  | no inhibitory activity |  |  |  |  |  |
| B1 |  |  |  |  |  |  |  | in contrast to the LACK deletion mutant or OVA controls | No proliferation was induced | 2.9 × 10^5 |
